S100A4 inh HTS – S100A4-myosin IIA interaction inhibition. P26447. S100A4/TAMRA-MyoIIA peptide fluorescence polarization. inhibition, % at 10.7 µM. 0.14% of 360,000 active;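 active = mean inhibition of at least 70% across replicates, with every replicate also reaching that level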
Target sequence (P26447 whole entry, looked up): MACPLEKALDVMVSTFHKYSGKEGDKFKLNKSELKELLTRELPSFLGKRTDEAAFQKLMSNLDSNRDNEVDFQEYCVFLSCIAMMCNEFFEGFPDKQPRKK
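Test system: S100A4 monomer protein. Medium: HEPES buffer with Ca2+, pH 7.2. Reagent: fluorescent myosin IIA peptide, 5 nM. Compound dosing: single-point compound testing. Timing: 5 min between mix addition and reading. Benchmarks: DMSO neutral and TFP positive wells.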
FGF22 binding – binders of recombinant human FGF22 by thermal shift; Q9HCT0; SYPRO orange fluorescence; percent of sucrose octasulfate shift, DMSO zero; activity (Tm shift, normalised), % at 9.99 µM; 1.5% of 340,000 active; AID 651658;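 active = mean Tm shift, scaled 0 neutral to 100 positive control, at about 1.3% or above, every replicate too, limit read from the data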
Target sequence (Q9HCT0 whole entry, looked up): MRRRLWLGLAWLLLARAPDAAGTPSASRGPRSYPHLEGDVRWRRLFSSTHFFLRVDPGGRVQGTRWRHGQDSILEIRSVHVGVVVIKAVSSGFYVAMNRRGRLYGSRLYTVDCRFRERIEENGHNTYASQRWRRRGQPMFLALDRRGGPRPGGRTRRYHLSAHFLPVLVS
dFosB act – mouse delta FosB homodimer activation; purified delta FosB, TAMRA-CDK5 oligo fluorescence polarization; percent of positive-control signal above neutral wells; activation, % at 25 µM; 0.99% of 340,000 active;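 active = mean activation above about 17%, with every replicate also reaching it, limit read from the data, passing the limit was not always enough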
F508del corr – CFTR F508del correction in bronchial cells. activity (quench increase), % at 7.58 µM. CFBE cells, YFP halide quenching; stimulated with forskolin plus potentiator P3; % fluorescence drop versus neutral controls. AID 720511. 0.36% of 350,000 active;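 active = mean added fluorescence quench of at least 8% versus neutral control, with both replicates also reaching 8%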;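 note: cells transiently co-express mutant CFTR-F508del with the halide-sensitive YFP; corrector assay measuring rescue of mutant channel to the surface after 24 h compound exposure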
Numbers without * were called inactive; nt = no result given. Compounds with a hit are over-represented: about 2.2% of the library has one in this group of screens.

SMILES	S100A4 inh HTS	FGF22 binding	dFosB act	F508del corr
O=C1CC(c2ccccc2F)c2c(c3ccccc3[nH]c2=O)O1 (configuration not stated)	-9	0	6	0
Cc1ccc(-c2cc(C(=O)N/N=C/c3ccco3)[nH]n2)cc1	nt	nt	2	nt
O=C(O)C[C@@H]1C[C@@H]2c3cc(NC(=O)C4CCC4)ccc3O[C@@H]2[C@H](CO)O1	4	nt	nt	1
O=C(N/N=C/c1ccc(F)cc1)c1cccc(NC(=O)c2ccc(F)cc2)c1	-1	0	-14	-4
C[C@@H]1CN([C@@H](C)CO)C(=O)c2cccc(NC(=O)c3cnccn3)c2O[C@@H]1CN(C)S(=O)(=O)c1ccc(F)cc1	-17	0	nt	3
O=[N+]([O-])c1cccc(COc2cccc(CN3CCCCC3)c2)c1	-3	43*	-7	-4
COC(=O)C(=C/C=C/c1cccnc1)C(=O)OC	0	43*	1	-4
O=C(CN1C(=O)CCC1=O)Nc1nc(-c2ccc3ccccc3c2)cs1	0	44*	15	3
Cc1nccn1-c1ccc(C(F)(F)F)cc1[N+](=O)[O-]	1	43*	-15	3
Cc1nc(CNC(=O)c2cc(COc3c(F)cccc3F)on2)cs1	-6	0	-9	-3
CC(=O)Nc1ccc(NC(=O)c2cc(-c3ccc(F)cc3C)n[nH]2)cc1	-5	0	nt	2
C[C@@H]1CCCCO[C@H](CN(C)C(=O)Cc2ccccc2)[C@@H](C)CN([C@@H](C)CO)C(=O)c2cc(NC(=O)Nc3ccccc3)ccc2O1	-25	0	nt	3
COc1ccccc1NS(=O)(=O)c1cccc(C(=O)N/N=C/c2ccc(OCC(=O)O)cc2)c1	-4	1	-1	1
Cc1nc(SCCOc2ccccc2)[nH]c(=O)c1Cc1ccccc1	3	43*	-5	-2
CCN(CC(=O)Nc1ccc(NC(C)=O)cc1)C(=O)c1ccc(N2CCC(C)CC2)c([N+](=O)[O-])c1	1	0	-9	41*
O=C(c1ccncc1)N1C[C@@H]2[C@H](c3ccccc31)[C@H](CO)N2C(=O)c1ccccn1	-2	0	nt	0
CCOc1ccc(-c2c(C(=O)N/N=C/c3c[nH]c4ccccc34)nnn2-c2nonc2N)cc1	0	43*	10	0
COc1cc(/C=C/C(=O)OCC(=O)Nc2cccc(F)c2)ccc1O	0	45*	-3	-1
N/C(=N\OC(=O)CCCc1ccccc1)c1ccc([N+](=O)[O-])cc1	nt	nt	3	nt
O=C(NCCCN1CCCC1=O)c1cc(S(=O)(=O)N2CCOCC2)c(Cl)cc1Cl	0	0	-5	17*
CCCNC(=O)c1ccc(C2SCC(=O)N2Cc2ccccc2)cc1 (configuration not stated)	-3	44*	-8	4
O=C(Nc1ccc(NC(=O)c2cccs2)cc1)c1cccs1	-12	1	10	0
CCOC(=O)C1=C(CS(=O)(=O)c2ccccc2)NC(=O)NC1c1cccc(OC)c1 (configuration not stated)	-1	44*	-6	-1
O=C(CCl)N=c1sccn1Cc1ccccc1Cl	2	0	1	-17
O=C(C1CCCCC1)N1CC2(C1)[C@@H](c1ccccc1)[C@H](CO)N2Cc1nccs1	-2	nt	nt	3
SMILES	S100A4 inh HTS	FGF22 binding	dFosB act	F508del corr
Cc1cccn2cc(-c3cc4ccccc4oc3=O)nc12	-1	43*	0	-1
COc1ccccc1Nc1nc(-c2sc(NC(=O)C(C)(C)C)nc2C)cs1	-13	0	-4	14*
CCS(=O)(=O)NCC[C@@H]1CC[C@H](NS(=O)(=O)c2cccc(Cl)c2)[C@H](CO)O1	9	0	nt	-1
COC(=O)C[C@H]1C[C@@H]2c3cc(NS(=O)(=O)c4ccccc4)ccc3O[C@@H]2[C@H](CO)O1	nt	0	nt	2
CC(C)N(Cc1ccccc1)C(=S)Nc1ccc(F)cc1	0	43*	-4	-2
NNC(=O)c1ccc2[nH]c3c(c2c1)CCCC3	-3	0	-2	1
COc1ccc(/C=C/C(=O)OCC(=O)NCC2CCCO2)cc1 (configuration not stated)	1	44*	-7	0
CCN1CCN(CC(O)COC(c2ccccc2)c2ccccc2)CC1 (configuration not stated)	1	44*	-2	-1
COC(=O)[C@]1(Cc2ccccc2)N[C@H](CN(C)C(=O)c2ccc(F)cc2)[C@@H]2C(=O)N(C)C(=O)[C@@H]21	4	43*	-3	1
O=c1c(CN2CCN(c3ccccn3)CC2)coc2ccccc12	7	44*	-10	3

From PubChem
